Measured values published in ChEMBL document CHEMBL1275391, “Design, synthesis, and preclinical evaluation of new 5,6- (or 6,7-) disubstituted-2-(fluorophenyl)quinolin-4-one derivatives as potent antitumor agents” (J Med Chem, 2010).

What was measured:
[1] = tested on: HL-60(TB); test: Growth inhibition of human HL-60(TB) cells; type: functional
[2] = tested on: SR; test: Growth inhibition of human SR cells; type: functional
[3] = tested on: EKVX; test: Growth inhibition of human EKVX cells; type: functional
[4] = tested on: NCI-H226; test: Growth inhibition of human NCI-H226 cells; type: functional
[5] = tested on: NCI-H460; test: Growth inhibition of human NCI-H460 cells; type: functional
[6] = tested on: COLO 205; test: Growth inhibition of human COLO205 cells; type: functional
[7] = tested on: HCC 2998; test: Growth inhibition of human HCC2998 cells; type: functional
[8] = tested on: HCT-116; test: Growth inhibition of human HCT116 cells; type: functional
[9] = tested on: KM12; test: Growth inhibition of human KM12 cells; type: functional
[10] = tested on: SF-295; test: Growth inhibition of human SF295 cells; type: functional
[11] = tested on: SNB-19; test: Growth inhibition of human SNB19 cells; type: functional
[12] = tested on: SNB-75; test: Growth inhibition of human SNB75 cells; type: functional
[13] = tested on: U-251; test: Growth inhibition of human U251 cells; type: functional
[14] = tested on: Malme-3M; test: Growth inhibition of human MALME-3M cells; type: functional
[15] = tested on: SK-MEL-2; test: Growth inhibition of human SK-MEL-2 cells; type: functional
[16] = tested on: SK-MEL-5; test: Growth inhibition of human SK-MEL-5 cells; type: functional
[17] = tested on: OVCAR-3; test: Growth inhibition of human OVCAR-3 cells; type: functional
[18] = tested on: NCI/ADR-RES; test: Growth inhibition of human NCI/ADR-RES cells; type: functional
[19] = tested on: CAKI-1; test: Growth inhibition of human Caki1 cells; type: functional
[20] = tested on: SN12C; test: Growth inhibition of human SN12C cells; type: functional
[21] = tested on: DU-145; test: Growth inhibition of human DU145 cells; type: functional
[22] = tested on: MDA-MB-231; test: Growth inhibition of human MDA-MB-231 cells; type: functional
[23] = tested on: MDA-MB-468; test: Growth inhibition of human MDA-MB-468 cells; type: functional
[24] = Cytotoxicity against human Hep3B cells after 48 hrs by MTT assay; type: functional, cell-based, Hep 3B2
In short: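 Cells exposed to a range of compound concentrations for 48 h, washed once with PBS, then incubated with MTT for 2 h. Formazan dissolved in DMSO and absorbance read at 570 nm. IC50 taken as the concentration giving 50% inhibition of proliferation.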

[25] = target: CYP1A2 (Homo sapiens, UniProt P05177); test: Inhibition of human CYP1A2 at 10 uM; type: ADME
Chain of CYP1A2 (P05177 whole entry): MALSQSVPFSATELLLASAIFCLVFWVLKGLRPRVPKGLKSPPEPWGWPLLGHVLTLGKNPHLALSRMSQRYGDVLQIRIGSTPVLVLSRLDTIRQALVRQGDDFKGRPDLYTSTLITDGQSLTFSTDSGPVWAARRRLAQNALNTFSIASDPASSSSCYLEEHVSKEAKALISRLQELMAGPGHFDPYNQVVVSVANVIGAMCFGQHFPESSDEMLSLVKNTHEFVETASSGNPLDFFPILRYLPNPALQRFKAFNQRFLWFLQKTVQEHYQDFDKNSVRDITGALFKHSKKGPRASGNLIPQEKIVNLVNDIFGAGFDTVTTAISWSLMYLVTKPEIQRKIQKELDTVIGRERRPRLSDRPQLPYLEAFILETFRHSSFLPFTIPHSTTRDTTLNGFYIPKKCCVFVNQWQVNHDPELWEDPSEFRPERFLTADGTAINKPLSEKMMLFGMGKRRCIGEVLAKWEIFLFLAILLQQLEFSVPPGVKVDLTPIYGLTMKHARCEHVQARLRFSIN

[26] = target: UGT1A1 (Homo sapiens, UniProt P22309); test: Inhibition of human UGT1A1 at 10 uM
Chain of UGT1A1 (P22309 whole entry): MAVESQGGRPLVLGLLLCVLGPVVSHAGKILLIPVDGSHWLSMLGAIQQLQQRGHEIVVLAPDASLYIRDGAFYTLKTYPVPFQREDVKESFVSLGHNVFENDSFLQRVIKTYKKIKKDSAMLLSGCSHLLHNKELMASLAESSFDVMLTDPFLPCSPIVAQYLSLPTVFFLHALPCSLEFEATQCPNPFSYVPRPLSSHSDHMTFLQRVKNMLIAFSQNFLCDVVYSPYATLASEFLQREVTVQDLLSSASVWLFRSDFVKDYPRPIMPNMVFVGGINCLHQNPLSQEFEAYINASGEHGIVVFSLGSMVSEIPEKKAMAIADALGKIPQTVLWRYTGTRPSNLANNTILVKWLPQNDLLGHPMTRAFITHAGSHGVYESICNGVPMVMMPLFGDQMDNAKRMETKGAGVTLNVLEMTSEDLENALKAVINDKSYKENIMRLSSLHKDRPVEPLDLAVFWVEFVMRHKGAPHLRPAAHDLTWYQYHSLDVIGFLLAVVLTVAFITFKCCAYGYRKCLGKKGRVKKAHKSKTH

[27] = read-out: pLC50 (the source's name) (converted)

With `COc1ccc2[nH]c(-c3cccc(F)c3)cc(=O)c2c1O` the GI50 [1] was 0.0224 µM, the CC50 [1, 27] was > 100 µM and the TGI ([1]; read-out: pTGI (converted)) was 0.0631 µM. For the same compound, the GI50 [2] was 0.012 µM, the CC50 [2, 27] was > 100 µM and the TGI ([2]; read-out: pTGI (converted)) was 0.0676 µM. The GI50 [3] was 0.0457 µM, the CC50 [3, 27] was > 100 µM and the TGI ([3]; read-out: pTGI) was > 100 µM. The GI50 [4] was 1.82 µM, the CC50 [4, 27] was > 100 µM and the TGI ([4]; read-out: pTGI (converted)) was 31.6 µM. For the same compound, the GI50 [5] was 0.0331 µM, the CC50 [5, 27] was 32.4 µM and the TGI ([5]; read-out: pTGI (converted)) was 1.05 µM. The GI50 [6] was 0.0251 µM, the CC50 [6, 27] was 0.832 µM and the TGI ([6]; read-out: pTGI (converted)) was 0.0661 µM. For the same compound, the GI50 [7] was 0.0324 µM, the CC50 [7, 27] was 16.2 µM and the TGI ([7]; read-out: pTGI (converted)) was 0.0661 µM. For the same compound, the GI50 [8] was 0.0331 µM, the CC50 [8, 27] was 29.5 µM and the TGI ([8]; read-out: pTGI (converted)) was 1.78 µM. It also gave a GI50 [9] of 0.0275 µM, a CC50 [9, 27] of 5.5 µM and a TGI ([9]; read-out: pTGI (converted)) of 0.151 µM. It also gave a GI50 [10] of 0.0257 µM, a CC50 [10, 27] of 53.7 µM and a TGI ([10]; read-out: pTGI (converted)) of 10.5 µM. The GI50 [11] was 0.0288 µM, the CC50 [11, 27] was > 100 µM and the TGI ([11]; read-out: pTGI (converted)) was 0.437 µM. For the same compound, the GI50 [12] was 0.0151 µM, the CC50 [12, 27] was 44.7 µM and the TGI ([12]; read-out: pTGI (converted)) was 0.0589 µM. It also gave a GI50 [13] of 0.0427 µM, a CC50 [13, 27] of 55 µM and a TGI ([13]; read-out: pTGI (converted)) of 14.5 µM. The CC50 [14, 27] was > 100 µM, the TGI ([14]; read-out: pTGI (converted)) was 52.5 µM and the GI50 [15] was 0.0724 µM. It also gave a CC50 [15, 27] of 77.6 µM, a TGI ([15]; read-out: pTGI (converted)) of 15.8 µM and a GI50 [16] of 0.0295 µM. The CC50 [16, 27] was 18.2 µM, the TGI ([16]; read-out: pTGI (converted)) was 0.2 µM and the GI50 [17] was 0.0191 µM. The CC50 [17, 27] was 30.2 µM, the TGI ([17]; read-out: pTGI (converted)) was 0.0407 µM and the GI50 [18] was 0.0209 µM. It also gave a CC50 [18, 27] of 40.7 µM, a TGI ([18]; read-out: pTGI (converted)) of 0.0537 µM and a GI50 [19] of 0.0468 µM. For the same compound, the CC50 [19, 27] was > 100 µM, the TGI ([19]; read-out: pTGI (converted)) was 22.9 µM and the GI50 [20] was 0.0617 µM. For the same compound, the CC50 [20, 27] was > 100 µM, the TGI ([20]; read-out: pTGI (converted)) was 38 µM and the GI50 [21] was 0.0209 µM. The CC50 [21, 27] was 33.9 µM, the TGI ([21]; read-out: pTGI (converted)) was 0.0525 µM and the GI50 [22] was 0.0617 µM. The CC50 [22, 27] was > 100 µM, the TGI ([22]; read-out: pTGI (converted)) was 22.9 µM and the GI50 [23] was 0.0398 µM. It also gave a CC50 [23, 27] of 0.851 µM, a TGI ([23]; read-out: pTGI (converted)) of 0.219 µM and an IC50 [24] of 0.07 µM. The inhibition at 10 µM [25] was 85% and the inhibition at 10 µM [26] was 86%.
